Screening data (PubChem)
This is a sample that favours compounds with a hit; in the whole collection about 12% have one here.
WT yeast gro inh: growth inhibition of WT yeast, mitochondrial fusion screen; inhibition, % at 10 µM; AID 1362; actives 2.1% (n = 190,000); mitochondrial fusion phenotypic screen, WT strain; in the data active = inhibition above about 58%; tested in S. cerevisiae
RAM network inh: inhibitors of the yeast RAM network; S. cerevisiae dse1pr::URA3 reporter, 5-FOA growth OD615, 2 d; analog-sensitive cbk1-as2 kinase mutant strain; inhibition, % at 50 µM; actives 1.8% (n = 190,000); AID 868;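 active = inhibition above a set limit, 3 SD over mean compound inhibition, cut at about 8.4% in these data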;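 note: inhibition rescues growth on 5-FOA so higher OD means more RAM inhibition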
L major viab: reduces viability of Leishmania major promastigotes; resazurin fluorescence viability; actives 9% (n = 200,000); inhibition, % at 10 µM; in the data active = inhibition above about 50%;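 note: promastigotes grown with compound for 44 hours at 28 °C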
ABCG2 inh: blocks JC-1 efflux by human ABCG2 transporter; IgMXP3 cells, flow cytometry; inhibition, % at 6.6 µM; actives 0.1% (n = 190,000); Q9UNQ0;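 active = inhibition above 80%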
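Times: 10 min at 25 °C | Test system: Two drug-resistant human cell lines, ABCG2 and ABCB1 | Quantity: 3 million cells/mL final, two lines in 1:1 ratio | Signal: Flow cytometry, 530 nm JC-1 signal | Dosing: Compound at 6.6 µM | Controls: Nicardipine and DMSO wells | Reagent: JC-1 as fluorescent efflux pump substrate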
ABCB1 inh: human ABCB1 inhibition, ABCG2 as counter-screen; P08183; CCRF-Adr cells, JC-1 efflux, flow cytometry; inhibition, % at 6.6 µM; actives 0.067% (n = 190,000); in the data active = inhibition above about 40%;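 note: higher value means more JC-1 retained so stronger ABCB1 efflux block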
Hits are given with their value; 0 = inactive; - = no result given.

SMILES | WT yeast gro inh | RAM network inh | L major viab | ABCG2 inh | ABCB1 inh
O=C(COc1ccccc1)N/N=C/c1ccc([N+](=O)[O-])o1 | 0 | 0 | 100 | 0 | 0
CSc1ncccc1C(=O)NC(C)C1CC2CCC1C2 (stereo not drawn) | 0 | 0 | 0 | 0 | 0
CCOC(=O)c1c2c(n(C)c1COC)C(=O)C(=O)c1ccc(Br)cc1-2 | - | - | 99.6 | - | -
CCCCN(C)C/C(O)=C(\C#N)c1nc(-c2ccccc2)cs1 | 0 | 0 | 0 | 0 | 0
Nc1cccn2c(-c3ccc(Cl)c(Cl)c3)cnc12 | 0 | 0 | 64.7 | 0 | 0
COc1ccccc1NC(=O)C1=C(C)Nc2nc(-c3cccs3)nn2C1c1cccnc1 (stereo not drawn) | 0 | 0 | 96.9 | 0 | 0
CCCN1CCN(CCCNC(=O)C2CCCN(c3nc4ccc(OCC)cc4s3)C2)CC1 (stereo not drawn) | 0 | 0 | 64 | 0 | 0
CCC(C)NCCOc1ccc(C)cc1[N+](=O)[O-] (stereo not drawn) | 0 | 0 | 0 | 0 | 0
S=C(Nc1ccc2c(c1)OCO2)NC1CCN(Cc2ccccc2)CC1 | 0 | 0 | 97 | 0 | 0
CCOC(=O)C1(Cc2cccc(F)c2)CCN(Cc2cnn(CC)c2C)CC1 | 0 | 0 | 69 | 0 | 0
COc1ccc(C(=O)C/C(=C\C(=O)c2ccc(C)cc2)c2ccccc2)cc1 | 0 | 11 | 52 | 0 | 0
COc1ccccc1N=C(C)C1=C(O)CC(c2ccccc2)CC1=O (stereo not drawn) | 0 | 0 | 53.0 | 0 | 0
Cc1cc(C)cc(NC(=O)C(Sc2ncnc3ccccc23)c2ccccc2)c1 (stereo not drawn) | 0 | 0 | 57.3 | 0 | 0
CCOc1cccc2cc(C(=O)N3CCN(C/C=C/c4ccccc4)CC3)c(=O)oc12 | 0 | 0 | 96.0 | 0 | 0
CCCOc1cccc(C(=O)NC(=S)Nc2cccc(NC(=O)c3ccccc3Cl)c2)c1 | 0 | 0 | 97 | 0 | 0
COc1ccccc1OCCOCCOc1c(C)cc(C)cc1Br | 0 | 0 | 0 | 0 | 0
CCCCOc1ccccc1C1C(C(=O)OC)=C(C)N(C)C(C)=C1C(=O)OC | 0 | 0 | 88 | 0 | 0
O=C(NCCNc1ccc([N+](=O)[O-])cc1)c1cccc(Br)c1 | 0 | 0 | 0 | 0 | 0
COc1ccccc1N1CCN(C(=O)CCN2C(=O)c3cccc4cccc(c34)C2=O)CC1 | 0 | 0 | 0 | 0 | 0
CC1CCN(c2nc(-c3ccncc3)nc3ccccc23)CC1 | 0 | 0 | 98.9 | 0 | 0
Cc1nc2ccccc2nc1OCC(=O)Nc1ccccc1 | 0 | 0 | 0 | 0 | 0
COC(=O)c1ccn(Cc2ccccc2Cl)n1 | 0 | 0 | 0 | 0 | 0
Cc1ccc(C(=O)N2CCN(Cc3ccc4c(c3)OCO4)CC2)cc1[N+](=O)[O-] | 0 | 0 | 0 | 0 | 0
CCN1C(=O)c2cccc3c(NS(=O)(=O)c4ccc(NC(C)=O)cc4)ccc1c23 | 0 | 0 | 0 | 0 | 0
Cc1ccc(S(N)(=O)=O)cc1NC(=O)/C=C/c1ccc2c(c1)OCO2 | 0 | 0 | 0 | 0 | 0
SMILES | WT yeast gro inh | RAM network inh | L major viab | ABCG2 inh | ABCB1 inh
Cc1ccc(NC(=S)N(CCN2CCOCC2)Cc2cc3cc4c(cc3[nH]c2=O)OCO4)cc1 | 0 | 0 | 0 | 0 | 0
O=C(Cc1ccc(F)cc1)Nc1nnc(SCC(=O)NC2CCCC2)s1 | 0 | 0 | 0 | 0 | 0
S=c1[nH]nc(CCc2ccccc2)n1-c1ccccc1 | 0 | 0 | 0 | 0 | 0
CCOc1ccc(/C=C(\C#N)C(=O)NCC2CCCO2)cc1OCC (stereo not drawn) | 0 | 0 | 64 | 0 | 0
CCCCn1c(SCC(=O)N(CC)C2CCS(=O)(=O)C2)nc2cc(S(N)(=O)=O)ccc21 (stereo not drawn) | 0 | 0 | 0 | 0 | 0
CN1/C(=C\C=C2/SC(=S)NC2=O)C(C)(C)c2ccccc21 | 0 | 0 | 91.9 | 0 | 0
Cc1noc(/C=C/c2cccs2)c1S(=O)(=O)N1CCC(C(=O)NCCCN2CCCC(C)C2)CC1 (stereo not drawn) | 0 | 0 | 96.1 | 0 | 0
Cc1nc([N+](=O)[O-])c(Br)n1CC(=O)c1ccc(F)cc1 | 0 | 0 | 89.1 | 0 | 0
CCOc1ccccc1N1Cc2cc(C)c(C)cc2C1 | 0 | 0 | 0 | 0 | 0
COC(=O)[C@@]1(Cc2ccc(OC)cc2)[C@H]2c3cc(C(=O)N(C)C)n(CCc4ccc(OC)c(Br)c4)c3C[C@H]2CN1C(=O)c1ccccc1 | 0 | 0 | 62.3 | 0 | 0
CC(C)(C)c1ccc(OCC(O)CSc2ncn[nH]2)cc1 (stereo not drawn) | 0 | 0 | 0 | 0 | 0
Cc1nc(N)sc1C(=O)N/N=C/c1ccccc1[N+](=O)[O-] | 0 | 0 | 92 | 0 | 0
O=C(C1CCN(C2CCN(C/C(Cl)=C/c3ccccc3)CC2)CC1)N1CCOCC1 | 0 | 0 | 97 | 0 | 0
COC(=O)C(C)N(C(=O)c1ccc(C(=O)c2ccccc2)cc1)c1c(C)cccc1C (stereo not drawn) | 0 | 0 | 99 | 0 | 0
CC(C)n1c(O)c(N=NC(=O)Cc2csc(N3CCOCC3)n2)c2ccccc21 | 0 | 0 | 0 | 0 | 0
CCN(CC(=O)NC(C)C)C(=O)c1ccc(Cl)cc1 | 0 | 0 | 0 | 0 | 0
O=C(COc1ccc(Cl)cc1Cl)NCCSc1ccc(Cl)cc1 | 0 | 9.0 | 0 | 0 | 0
COc1ccc([C@@H]2[C@H]3C(=O)N(c4cccc(C(F)(F)F)c4)C(=O)[C@H]3ON2C)cc1 | 0 | 0 | 0 | 0 | 0
CCn1cc(C2=NOC(C(=O)Nc3ccc4c(c3)OCO4)C2)c(C)n1 (stereo not drawn) | 0 | 0 | 57 | 0 | 0
CN1CCN(C(c2ccccn2)c2cc(Cl)c3cccnc3c2O)CC1 (stereo not drawn) | 0 | 0 | 0 | 0 | 0
CCOc1cccc(CNCCO)c1OCc1ccc(Cl)cc1Cl | 0 | 0 | 0 | 0 | 0
CCOC(=O)c1c(NC(=O)CSc2nnc3c(n2)[nH]c2ccccc23)sc2c1CCN(C)C2 | - | - | 100.4 | - | -
COc1ccc(-c2nc(N3CCCCCC3)sc2C(=O)c2ccccc2)cc1 | 0 | 0 | 0 | 0 | 0
CN1/C(=C\C(=O)Nc2ccc(Br)cc2)C(C)(C)c2ccccc21 | 87 | 0 | 0 | 0 | 0
CCOC(=O)N1CCC(NC(=O)C2CCN(C(=O)c3cc4oc(C)cc4n3Cc3c(F)cccc3Cl)CC2)CC1 | 0 | 0 | 75.5 | 0 | 0
SMILES | WT yeast gro inh | RAM network inh | L major viab | ABCG2 inh | ABCB1 inh
COc1ccc(/C=N/N(C(C)=O)c2nc(-c3ccc(C)cc3)cs2)cc1 | 0 | 9.3 | 0 | 0 | 0
Cc1ccc(NC(=O)C(=O)NCc2ccncc2)cc1 | 0 | 0 | 0 | 0 | 0
O=C(CCNc1ccccc1)c1cccc([N+](=O)[O-])c1 | 0 | 0 | 96 | 0 | 0
CC(C)Cn1c(-c2csc3c2CCCC3)n[nH]c1=S | 0 | 0 | 0 | 0 | 0
O=c1cc(/C=C/c2c(F)cccc2Cl)[nH]c2ccccc12 | 0 | 0 | 0 | 0 | 0
Cc1nc(N/C(N)=N/S(=O)(=O)c2ccc([N+](=O)[O-])cc2)nc2ccccc12 | 0 | 0 | 54 | 0 | 0
CCOC(=O)c1cc(-c2ccccc2)n(CC(=O)Nc2ccc(OC)cc2)c1C | 0 | 0 | 51 | 0 | 0
N=c1c2c3c(sc2ncn1Cc1ccccc1)CCCC3 | 0 | 0 | 91.9 | 0 | 0
Cc1cc(Nc2cccc(C(F)(F)F)c2)n2nc(C)nc2n1 | 79.1 | 0 | 0 | 0 | 0
COc1ccccc1NC(=S)NNC(=O)c1c(Cl)c(C)nn1C | 65 | 0 | 0 | 0 | 0
Cc1ccc(NC(=O)c2cnccn2)cc1S(=O)(=O)N(C)C | 0 | 0 | 82.6 | 0 | 0
COc1ccc(NC(C)C(=O)Nc2cc(C(F)(F)F)ccc2N2CCOCC2)c(OC)c1 (stereo not drawn) | 0 | 0 | 72 | 0 | 0
